According to ChEMBL document CHEMBL3286182, “4-aminoquinolone piperidine amides: noncovalent inhibitors of DprE1 with long residence time and potent antimycobacterial activity” (J Med Chem, 2014):
pIC50: −log10 of the molar value. Values after ≈ are worked out from the molar mass of the structure shown. Active and inactive are the calls of the source. No cut-off for these calls is given here.

Experiments:
Candida albicans = experiment: Antimicrobial activity against Candida albicans ARC527 at 100 uM; format: functional, organism-based
How it was run: (§1)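 Nonmycobacterial panel of Candida albicans, Gram-negative and Gram-positive pathogens.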

Staphylococcus aureus = experiment: Antimicrobial activity against Staphylococcus aureus ARC517 at 100 uM; format: functional, organism-based; how it was run: as §1
[1] = test system: Mycolicibacterium smegmatis; experiment: Antimicrobial activity against Mycobacterium smegmatis ATCC 607 at 100 uM; format: functional, organism-based
Escherichia coli [2] = experiment: Antimicrobial activity against Escherichia coli ARC524 at 100 uM; format: functional, organism-based; how it was run: as §1
Streptococcus pneumoniae = experiment: Antimicrobial activity against Streptococcus pneumoniae ARC548 at 100 uM; format: functional, organism-based; how it was run: as §1
Haemophilus influenzae [3] = experiment: Antimicrobial activity against Haemophilus influenzae ARC446 at 100 uM; format: functional, organism-based; how it was run: as §1
Pseudomonas aeruginosa [4] = experiment: Antimicrobial activity against Pseudomonas aeruginosa ARC545 at 100 uM; format: functional, organism-based; how it was run: as §1
Escherichia coli [5] = experiment: Antimicrobial activity against Escherichia coli ARC523 at 100 uM; format: functional, organism-based; how it was run: as §1
Klebsiella pneumoniae = experiment: Antimicrobial activity against Klebsiella pneumoniae ARC1865 at 100 uM; format: functional, organism-based; how it was run: as §1
Pseudomonas aeruginosa [6] = experiment: Antimicrobial activity against Pseudomonas aeruginosa ARC546 at 100 uM; format: functional, organism-based; how it was run: as §1
[7] = Inhibition of Mycobacterium smegmatis recombinant DprE1 using farnesylphosphoryl-beta-D-ribofuranose as substrate assessed as conversion of amplex red to resorufin after 30 mins; set-up: species or system Mycolicibacterium smegmatis
How it was run: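 Msm DprE1 (thioredoxin-6His fusion of Msm Rv3790) at 75 nM, preincubated 30 min with 10 μM FAD. Buffer: 50 mM glycylglycine pH 8.5, 200 mM potassium glutamate, 0.002% Brij-35, 2% DMSO, 25 °C. Started with 300 μM farnesylphosphoryl-β-D-ribofuranose, 0.01 mg/mL HRP and 50 μM Amplex Red.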

Haemophilus influenzae [8] = experiment: Antimicrobial activity against Haemophilus influenzae ARC158 at 100 uM; format: functional, organism-based; how it was run: as §1
[9] = test system: Mycobacterium tuberculosis; experiment: Antimycobacterial activity against Mycobacterium tuberculosis H37Rv after 5 days by standard microdilution method; format: functional; settings: 120 h
[10] = test system: Mycolicibacterium smegmatis; experiment: Antimicrobial activity against Mycobacterium smegmatis mc2155 at 100 uM; format: functional, organism-based; settings: str. MC2 155
[11] = test system: Mycobacterium tuberculosis; experiment: Antimycobacterial activity against Mycobacterium tuberculosis H37Rv under hypoxic condition after 6 days by resazurin assay; format: functional

Row | SMILES | Activity (Candida albicans) | Activity (Staphylococcus aureus) | Activity [1] | Activity (Escherichia coli [2]) | Activity (Streptococcus pneumoniae) | Activity (Haemophilus influenzae [3]) | Activity (Pseudomonas aeruginosa [4]) | Activity (Escherichia coli [5]) | Activity (Klebsiella pneumoniae) | Activity (Pseudomonas aeruginosa [6]) | pIC50 [7] | Activity (Haemophilus influenzae [8]) | MIC [9] [µM] | Activity [10] | Activity [11]
1 | Cn1ncc(C(=O)N2CCC(Nc3cc(=O)[nH]c4cc(F)ccc34)CC2)c1Cl | inactive | inactive | inactive | inactive | inactive | inactive | inactive | inactive | inactive | inactive | 8.15 | inactive | 3.1 (≈ 1.25 µg/mL) | inactive | inactive
2 | Cn1ncc(C(=O)N2CCC(Nc3cc(-c4ccccc4)[nH]c(=O)c3)CC2)c1Cl |  |  |  |  |  |  |  |  |  |  | 5.52 |  | 50 (≈ 20.6 µg/mL) |  | 
3 | Cn1ncc(C(=O)N2CCC(Nc3cc(=O)[nH]c4ccccc34)C2)c1Cl (stereo not drawn) |  |  |  |  |  |  |  |  |  |  | 5.33 |  | > 200 |  | 
4 | CN(c1cc(=O)[nH]c2ccccc12)C1CCN(C(=O)c2cnn(C)c2Cl)CC1 | inactive | inactive | inactive | inactive | inactive | inactive | inactive | inactive | inactive | inactive | 4.74 | inactive | > 250 | inactive | inactive
5 | Cc1c(C(=O)N2CCC(Nc3cc(=O)[nH]c4ccc(F)cc34)CC2)nnn1C | inactive | inactive | inactive | inactive | inactive | inactive | inactive | inactive | inactive | inactive | 7.96 | inactive | 3.5 (≈ 1.35 µg/mL) | inactive | inactive
6 | C[C@H]1C[C@@H](Nc2cc(=O)[nH]c3ccccc23)CCN1C(=O)c1cnn(C)c1Cl |  |  |  |  |  |  |  |  |  |  | < 5.00 |  | > 200 |  | 
7 | Cc1onc(C(=O)N2[C@@H]3CC[C@H]2C[C@@H](Nc2cc(=O)[nH]c4cc(F)c(F)cc24)C3)c1C |  |  |  |  |  |  |  |  |  |  | 8.15 |  | 0.06 (≈ 0.0257 µg/mL) |  | 
8 | Cn1ncc(C(=O)N2[C@@H]3CC[C@H]2C[C@H](Nc2cc(=O)[nH]c4ccc(F)cc24)C3)c1Cl |  |  |  |  |  |  |  |  |  |  | 4.37 |  | > 200 |  | 
9 | Cc1c(C(=O)N2CCC(Nc3cc(=O)[nH]c4ccccc34)CC2)cnn1C | inactive | inactive | inactive | inactive | inactive | inactive | inactive | inactive | inactive | inactive | 6.68 | inactive | 6.2 (≈ 2.27 µg/mL) | inactive | inactive
10 | C[C@H]1C[C@H](Nc2cc(=O)[nH]c3ccccc23)CCN1C(=O)c1cnn(C)c1Cl |  |  |  |  |  |  |  |  |  |  | 7.59 |  | 12.5 (≈ 5 µg/mL) |  | 
11 | Cn1ncc(C(=O)N2CCC(Oc3cc(=O)[nH]c4ccccc34)CC2)c1Cl | inactive | inactive | inactive | inactive | inactive | inactive | inactive | inactive | inactive | inactive | 5.10 | inactive | 50 (≈ 19.3 µg/mL) | inactive | inactive
12 | CCn1ncc(C(=O)N2CCC(Nc3cc(=O)[nH]c4ccc(F)cc34)CC2)c1Cl | inactive | inactive | inactive | inactive | inactive | inactive | inactive | inactive | inactive | inactive | 7.35 | inactive | 12.5 (≈ 5.22 µg/mL) | inactive | inactive
13 | CC(C)n1ncc(C(=O)N2CCC(Nc3cc(=O)[nH]c4ccccc34)CC2)c1Cl | inactive | inactive | inactive | inactive | inactive | inactive | inactive | inactive | inactive | inactive | 5.15 | inactive | 100 (≈ 41.4 µg/mL) | inactive | inactive
14 | Cn1cc(C(=O)N2CCC(Nc3cc(=O)[nH]c4ccccc34)CC2)cn1 | inactive | inactive | inactive | inactive | inactive | inactive | inactive | inactive | inactive | inactive | 5.66 | inactive | 140 (≈ 49.2 µg/mL) | inactive | inactive
15 | CCn1c(=O)cc(NC2CCN(C(=O)c3cnn(C)c3Cl)CC2)c2ccccc21 | inactive | inactive | inactive | inactive | inactive | inactive | inactive | inactive | inactive | inactive | < 4.00 | inactive | > 100 | inactive | inactive
16 | Cc1onc(C(=O)N2CCC(Nc3cc(=O)[nH]c4ccc(F)cc34)CC2)c1C | inactive | inactive | inactive | inactive | inactive | inactive | inactive | inactive | inactive | inactive | > 8.22 | inactive | 6.2 (≈ 2.38 µg/mL) | inactive | inactive
17 | Cn1ncc(C(=O)N2CCC(Nc3cc(=O)[nH]c4c(F)c(F)ccc34)CC2)c1Cl | inactive | inactive | inactive | inactive | inactive | inactive | inactive | inactive | inactive | inactive | 8.05 | inactive | 1.6 (≈ 0.675 µg/mL) | inactive | inactive
18 | Cn1ncc(C(=O)N2CCC(Nc3cc(=O)n(C)c4cc(F)c(F)cc34)CC2)c1Cl | inactive | inactive | inactive | inactive | inactive | inactive | inactive | inactive | inactive | inactive | 7.70 | inactive | 3.1 (≈ 1.35 µg/mL) | inactive | inactive
19 | Cn1ncc(C(=O)N2CCC(Nc3n[nH]c4ccc(F)cc34)CC2)c1Cl |  |  |  |  |  |  |  |  |  |  | 6.95 |  | > 100 |  | 
20 | Cn1ncc(C(=O)N2[C@@H]3CC[C@H]2C[C@@H](Nc2cc(=O)[nH]c4cc(F)c(F)cc24)C3)c1Cl |  |  |  |  |  |  |  |  |  |  | 8.05 |  | 0.06 (≈ 0.0269 µg/mL) |  | 
21 | Cn1ncc(C(=O)N2[C@@H]3CC[C@H]2C[C@@H](Nc2cc(=O)n(C)c4cc(F)c(F)cc24)C3)c1Cl |  |  |  |  |  |  |  |  |  |  | 8.10 |  | 0.12 (≈ 0.0554 µg/mL) |  | 
22 | Cc1onc(C(=O)N2CCC(Nc3cc(=O)[nH]c4cc(F)c(F)cc34)CC2)c1C | inactive | inactive | inactive | inactive | inactive | inactive | inactive | inactive | inactive | inactive | 7.74 | inactive | 0.2 (≈ 0.0805 µg/mL) | inactive | inactive
23 | Cn1ncc(C(=O)N2CCC(Nc3cnnc4ccccc34)CC2)c1Cl |  |  |  |  |  |  |  |  |  |  | < 5.00 |  | > 200 |  | 
24 | Cn1ncc(C(=O)N2CC(Nc3cc(=O)[nH]c4ccccc34)C2)c1Cl |  |  |  |  |  |  |  |  |  |  | 5.74 |  | 50 (≈ 17.9 µg/mL) |  | 
25 | Cn1ncc(C(=O)N2[C@@H]3CC[C@H]2C[C@@H](Nc2cc(-c4ccccc4)[nH]c(=O)c2)C3)c1Cl |  |  |  |  |  |  |  |  |  |  | 7.28 |  | 1.6 (≈ 0.701 µg/mL) |  | 
26 | COc1cc(NC2CCN(C(=O)c3cnn(C)c3Cl)CC2)c2ccccc2n1 |  |  |  |  |  |  |  |  |  |  | 4.11 |  | > 200 |  | 
27 | Cn1ncc(C(=O)N2[C@@H]3CC[C@H]2C[C@@H](Nc2cc(=O)n(C)c4ccc(F)cc24)C3)c1Cl |  |  |  |  |  |  |  |  |  |  | 7.92 |  | 0.25 (≈ 0.111 µg/mL) |  | 
